Experiments:
B2 bradykinin receptor [1] = target: T1, B2 bradykinin receptor (Homo sapiens, UniProt P30411); assay: In vitro inhibitory activity towards human bradykinin receptor B2 expressed in CHO cells using [3H]BK (1.0 nM) as a radioligand; format: cell-based
T1 sequence (P30411 whole entry): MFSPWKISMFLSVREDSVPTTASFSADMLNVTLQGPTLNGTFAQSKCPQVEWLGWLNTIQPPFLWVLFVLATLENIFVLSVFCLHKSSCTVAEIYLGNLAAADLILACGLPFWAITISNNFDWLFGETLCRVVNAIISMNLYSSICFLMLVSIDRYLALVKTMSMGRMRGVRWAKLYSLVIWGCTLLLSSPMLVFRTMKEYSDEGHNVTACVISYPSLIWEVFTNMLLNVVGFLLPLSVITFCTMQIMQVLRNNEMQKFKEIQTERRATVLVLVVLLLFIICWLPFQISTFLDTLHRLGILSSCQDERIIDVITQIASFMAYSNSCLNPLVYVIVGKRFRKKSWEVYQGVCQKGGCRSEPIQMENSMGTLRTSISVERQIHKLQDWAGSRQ
How it was run: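 Stably transfected CHO (dhfr-) cells seeded at 3.0 × 10^4 cells/well, cultured 1 day, then incubated with test compounds for 2 h at 4 °C. Binding buffer was HEPES/N-methyl-D-glucamine pH 7.2 with bacitracin, enalaprilat and BSA. Cells solubilized in SDS/NaOH and counted by scintillation; nonspecific binding with 1 μM unlabeled BK. Run three times.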

B2 bradykinin receptor [2] = target: T2, B2 bradykinin receptor (Cavia porcellus, UniProt O70526); assay: In vitro inhibitory activity towards bradykinin receptor B2 using [3H]BK (0.06 nM) as a radioligand in guinea pig ileum membrane preparation; format: cell membranes
T2 sequence (O70526 whole entry): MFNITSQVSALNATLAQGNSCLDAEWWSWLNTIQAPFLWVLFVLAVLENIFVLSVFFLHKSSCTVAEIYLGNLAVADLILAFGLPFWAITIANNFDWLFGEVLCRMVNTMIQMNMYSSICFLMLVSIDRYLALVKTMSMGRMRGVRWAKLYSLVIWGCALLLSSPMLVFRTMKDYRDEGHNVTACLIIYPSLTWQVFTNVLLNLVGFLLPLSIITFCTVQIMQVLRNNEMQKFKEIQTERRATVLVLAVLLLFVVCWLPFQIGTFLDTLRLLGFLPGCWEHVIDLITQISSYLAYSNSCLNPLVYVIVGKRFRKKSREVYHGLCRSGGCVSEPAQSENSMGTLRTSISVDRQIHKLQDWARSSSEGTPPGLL
How it was run: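 Ileal membranes from male Hartley guinea pigs, prepared in TES/1,10-phenanthroline pH 6.8 with 100000 g pellet. Membranes (0.2 mg protein/mL) incubated with [3H]BK and varying compound concentrations 60 min at room temperature in binding buffer with bacitracin, DTT, captopril, BSA. Filter harvest, scintillation counting; nonspecific with 1 μM BK. IC50 as mean of ≥3 determinations.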

Cavia porcellus [3] = assay: Compound was evaluated for percentage inhibition against BK-induced bronchoconstriction in anesthetized guinea pig, intravenously at a concentration of 1 mg/kg; format: functional; details: route intravenous
How it was run: (§1)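 Male Hartley guinea pigs (470-750 g), fasted overnight, pentobarbital 30 mg/kg ip, tracheal and jugular cannulation, ventilated 10 mL/kg at 60 breaths/min; alcuronium 0.5 mg/kg iv, propranolol 10 mg/kg sc. BK 5 μg/kg iv; compound in 5% citric acid iv 25 min later, BK repeated 5 min after drug. Peak insufflation pressure rise (Konzett-Rossler); % inhibition vs vehicle, n=3-4.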

Cavia porcellus [4] = assay: Compound was evaluated for percentage inhibition against BK-induced bronchoconstriction in anesthetized guinea pig, intravenously at a concentration of 10 mg/kg; format: functional; details: route intravenous; how it was run: as §1

SMILES | IC50 (B2 bradykinin receptor [1]) [nM] | IC50 (B2 bradykinin receptor [2]) [nM] | inhibition in vivo at 1 mg/kg (Cavia porcellus [3]) [%] | inhibition in vivo at 10 mg/kg (Cavia porcellus [4]) [%]
N=C(N)NCCC[C@@H](N)C(=O)N[C@@H](CCCNC(=N)N)C(=O)N1CCC[C@H]1C(=O)N1C[C@H](O)C[C@H]1C(=O)NCC(=O)N[C@@H](Cc1cccs1)C(=O)N[C@@H](CO)C(=O)N1Cc2ccccc2C[C@@H]1C(=O)N1[C@H](C(=O)N[C@@H](CCCNC(=N)N)C(=O)O)C[C@@H]2CCCC[C@@H]21 [ICATIBANT] |  |  | 63.4 | 
CNC(=O)c1ccc(/C=C/C(=O)NCC(=O)N(C)c2ccc(C)c(COc3cccc4c(-c5ccccc5)cc(C)nc34)c2C)cc1 | 1 | 3.1 |  | 
Cc1cc(-n2ccnc2)c2cccc(OCc3c(Cl)ccc(N(C)C(=O)CNC(=O)/C=C/c4ccc(C(=O)Nc5ccncc5)cc4)c3Cl)c2n1 | 0.42 | 17 |  | 
CNC(=O)c1ccc(/C=C/C(=O)NCC(=O)N(C)c2ccc(Cl)c(COc3cccc4c(N(C)C)cc(C)nc34)c2Cl)cc1 | 3.2 | 1.8 |  | 
Cc1cc(N(C)C)c2cccc(OCc3c(Cl)ccc(N(C)C(=O)CNC(=O)/C=C/c4ccc(C(=O)N(C)C)cc4)c3Cl)c2n1 | 2.1 | 2.9 |  | 
CNC(=O)c1ccc(/C=C/C(=O)NCC(=O)N(C)c2ccc(Cl)c(COc3cccc4c(-n5ccnc5)cc(C)nc34)c2Cl)cc1 | 0.28 | 3.7 |  | 
Cc1cc(-n2ccnc2)c2cccc(OCc3c(Cl)ccc(N(C)C(=O)CNC(=O)/C=C/c4ccc(C(=O)N(C)C)cc4)c3Cl)c2n1 | 0.35 | 4.3 |  | 
Cc1cc(-n2ccnn2)c2cccc(OCc3c(Cl)ccc(N(C)C(=O)CNC(=O)/C=C/c4ccc(C(=O)N(C)C)cc4)c3Cl)c2n1 | 0.28 | 9.1 |  | 
Cc1cc(-n2ccnc2)c2cccc(OCc3c(Cl)ccc(-n4cccc4CNC(=O)/C=C/c4ccc(C(=O)NCc5ccccn5)cc4)c3Cl)c2n1 | 0.43 | 6 |  | 

Continued, in another order:

IC50 (B2 bradykinin receptor [1]) [nM] | IC50 (B2 bradykinin receptor [2]) [nM] | SMILES | inhibition in vivo at 1 mg/kg (Cavia porcellus [3]) [%] | inhibition in vivo at 10 mg/kg (Cavia porcellus [4]) [%]
0.18 | 3.3 | Cc1cc(-n2cccn2)c2cccc(OCc3c(Cl)ccc(N(C)C(=O)CNC(=O)/C=C/c4ccc(C(=O)N(C)C)cc4)c3Cl)c2n1 |  | 
0.26 | 3 | Cc1cc(-n2ccnc2)c2cccc(OCc3c(Cl)ccc(-n4cccc4CNC(=O)/C=C/c4ccc(C(=O)N(C)C)cc4)c3Cl)c2n1 | 46 | 
0.23 | 4.4 | CNC(=O)c1ccc(/C=C/C(=O)NCC(=O)N(C)c2ccc(Cl)c(COc3cccc4c(-n5cncn5)cc(C)nc34)c2Cl)cc1 |  | 
0.17 | 2.7 | CNC(=O)c1ccc(/C=C/C(=O)NCC(=O)N(C)c2ccc(Cl)c(COc3cccc4c(-n5cccn5)cc(C)nc34)c2Cl)cc1 |  | 
0.23 | 6.6 | Cc1cc(-n2ccnc2)c2cccc(OCc3c(Cl)ccc(N(C)C(=O)CNC(=O)Nc4cccc(C(=O)Nc5ccncc5)c4)c3Cl)c2n1 |  | 56.8

From ChEMBL document CHEMBL1149113 (J Med Chem, 2004)
